The list is not random: actives were taken first. Their share in the collection is about 3.5%.
MrgX1 allo act: human MrgX1 positive allosteric modulation, primary screen | Q96LB2 | MrgX1-HEK293, Fluo-4 calcium flux, FDSS; active compounds read high | B-score at 10 µM | 310,000 compounds, 0.63% hits;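 active = plate-corrected calcium response at least 3 library SD above typical, normal starting fluorescence, not activating the receptor alone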;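 also: compound read alongside a low EC10 to EC30 dose of BAM8-22 agonist; peak minus trough fluorescence over baseline measured at the second addition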
Target sequence (Q96LB2 whole entry, looked up): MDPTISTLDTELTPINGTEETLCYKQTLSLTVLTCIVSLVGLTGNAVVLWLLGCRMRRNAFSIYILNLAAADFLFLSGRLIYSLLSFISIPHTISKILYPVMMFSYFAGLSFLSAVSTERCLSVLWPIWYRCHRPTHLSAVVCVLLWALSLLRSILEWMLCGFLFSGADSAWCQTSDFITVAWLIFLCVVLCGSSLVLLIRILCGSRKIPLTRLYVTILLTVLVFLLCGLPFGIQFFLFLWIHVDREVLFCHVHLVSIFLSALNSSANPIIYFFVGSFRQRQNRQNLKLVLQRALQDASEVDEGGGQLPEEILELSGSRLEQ
RGS4 inh: inhibitors of human RGS4 | HEK293 M3R/RGS4 inducible, Fluo-4 calcium flux; active compounds read high; triggered by carbachol at its EC20 | 310,000 compounds, 0.45% hits | P49798 | AID 463165 | B-score at 10 µM;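 active = B-score, a plate-corrected calcium signal, over three deviations above library mean, with baseline fluorescence within five deviations of library mean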;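 also: RGS4 expression induced by doxycycline in cells with stable M3 receptor; B-score is computed from the integrated fluorescence ratio over baseline after carbachol; higher B-score means a larger calcium signal and so more RGS4 inhibition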
Target sequence (P49798 whole entry, looked up): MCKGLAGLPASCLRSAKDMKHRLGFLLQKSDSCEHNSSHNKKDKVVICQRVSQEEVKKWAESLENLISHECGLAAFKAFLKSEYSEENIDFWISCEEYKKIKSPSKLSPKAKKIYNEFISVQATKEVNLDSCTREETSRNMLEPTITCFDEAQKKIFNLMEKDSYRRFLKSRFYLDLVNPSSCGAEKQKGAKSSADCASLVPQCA
RGS4 act: potentiators or activators of RGS4 | HEK293 M3R/inducible RGS4, carbachol calcium flux Fluo4; active compounds read low | 310,000 compounds, 0.92% hits | B-score at 10 µM;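 active = B-score of the integrated calcium signal more than 4 SD below the library mean, with starting fluorescence not abnormally high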;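 also: negative B-score means reduced calcium response which marks RGS4 activation or potentiation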
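Material: M3R-expressing HEK293 line, RGS4 induced by doxycycline | Schedule: Overnight RGS4 induction, 30 min dye load 37 °C, 20 min compound RT | Measured by: Fluo4 fluorescence kinetic imaging of calcium | Read-out: Integrated calcium ratio converted to B score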
MrgX1 antag: blocks BAM8-22 activation of human MrgX1 receptor; MRGX1-HEK293 calcium flux, Fluo-4, BAM8-22 antagonism; active compounds read low; AID 588676; 310,000 compounds, 1.3% hits; Q96LB2; B-score at 10 µM;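 active = calcium-response B-score plate-corrected more than 3 library SD below zero, starting fluorescence within 5 deviations, no agonist response on first addition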;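 also: peak minus trough fluorescence over baseline after final BAM8-22 challenge near maximal dose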
MrgX1 ag: human MrgX1 receptor agonism, primary screen | AID 588627 | B-score at 10 µM | Q96LB2 | 310,000 compounds, 0.44% hits | MrgX1-HEK293 cells, Fluo-4 calcium fluorescence, agonist mode; active compounds read high;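 active = calcium response B-score plate-corrected fluorescence ratio at least 3 library SD, with starting fluorescence B-score inside 5 SD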
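Assay system: stable human MrgX1 HEK293 cell line. Quantity: 15,000 cells per well. Schedule: cells plated overnight, dye loaded 0.5 h 37 °C, 0.5 h room temperature. Detection: Fluo-4 NW calcium-flux fluorescence, kinetic read. Read-out basis: peak-minus-minimum fluorescence over baseline, converted to B scores. Control set: positive and negative control wells on each plate.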
MrgX1 ant reconf: human MrgX1 receptor antagonism, re-confirmation screen. shares compounds with MrgX1 antag. MrgX1-HEK293, BAM8-22 calcium flux, Fluo-4; active compounds read low. remaining BAM8-22 calcium response % of control (active compounds read low), % at 10 µM. 2,300 compounds, 19% hits. AID 602420;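 active = remaining agonist calcium response no higher than 100% minus 3 SD of agonist-only control wells, with starting fluorescence near control levels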;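 also: agonist BAM8-22 given at a near maximal EC90 to ECmax level; peak minus minimum fluorescence divided by baseline after agonist addition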
HEK293 Ca flux: MrgX1 antagonist counter-screen hit in parental HEK293 cells; 4,000 compounds, 2% hits; AID 624111; fluorescence ratio F(max-min)/F0 at 10 µM; shares compounds with MrgX1 antag; Fluo-4 calcium fluorescence, FDSS;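 active = duplicate-averaged calcium fluorescence ratio at least three times the standard deviation of buffer wells, a nonspecific response in parental cells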
HEK293 Ca counter: counter-screen for MrgX1 allosteric activators: effect in parental HEK293 cells | fluorescence ratio F(max-min)/F0 at 10 µM | parental HEK293 calcium flux, Fluo-4 fluorescence ratio; active compounds read high | shares compounds with MrgX1 antag | 4,000 compounds, 0.4% hits;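 active = calcium fluorescence ratio, averaged over duplicates, at least 3 SD of the buffer-well ratio, meaning a nonspecific response in receptor-free cells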;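 also: untransfected parental HEK293 lacking MrgX1 used as counterscreen for MrgX1 allosteric activators; fluorescence change taken during the second addition on a kinetic imager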
HEK293 Ca cntr2: counter-screen for MrgX1 activators: effect in parental HEK293 cells; Fluo-4 calcium fluorescence (FDSS); active compounds read high; 4,000 compounds, 8.7% hits; shares compounds with MrgX1 antag; AID 624115; fluorescence ratio F(max-min)/F0 at 10 µM;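 active = calcium fluorescence ratio at least three times the spread of buffer wells, meaning a non-specific response in parental cells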
A number is an active result; i = inactive; nt = not tested or not shown.

SMILES	MrgX1 allo act	RGS4 inh	RGS4 act	MrgX1 antag	MrgX1 ag	MrgX1 ant reconf	HEK293 Ca flux	HEK293 Ca counter	HEK293 Ca cntr2
O=C(/C(=C(\O)c1ccccc1)c1ncc[nH]1)c1ccccc1	i	i	i	-9.7	i	i	i	i	i
Cn1cccc1/C=N/N1CCN(Cc2cccc3ccccc23)CC1	i	i	i	i	i	nt	nt	nt	nt
CCC(C)NC(=O)C1c2ccccc2C(=O)N(c2ccc(OC)cc2)C1c1ccc(OC)cc1 (stereo unspecified)	i	i	i	-6.5	i	i	i	i	i
CCOC(=O)C1CCN(S(=O)(=O)c2ccc3[nH]c(=O)ccc3c2)CC1	i	i	i	-4.73	i	i	i	i	i
Cc1ccccc1OCCC(=O)NCCc1ccc(S(N)(=O)=O)cc1	i	i	i	i	i	nt	nt	nt	nt
CCN(CC)c1ccc(/C=C(/C#N)C(=O)NC(C)C)o1	i	i	i	i	i	nt	nt	nt	nt
Cc1cc(=O)[nH]c(N/N=C/c2ccco2)n1	i	i	i	i	i	nt	nt	nt	nt
COc1ccc(/C=C2\Sc3ccc(C(=O)NCCCN4CCCC4)cc3N(C)C2=O)cc1OC	i	i	i	i	i	nt	nt	nt	nt
CC(=O)N1c2ccc(S(=O)(=O)NCCC(=O)NCCc3cccc(C)c3)cc2CC1C (stereo unspecified)	i	i	i	i	i	nt	nt	nt	nt
c1ccc(-c2nc(N3CCOCC3)cc(N3CCOCC3)n2)cc1	i	i	i	i	i	nt	nt	nt	nt
COc1ccc(NC2=C(Cl)C(=O)N(c3ccccc3)C2=O)c(OC)c1	i	i	i	i	i	nt	nt	nt	nt
Cn1c(C(=O)N2CCc3ccccc3C2)cc2c(=O)n3ccccc3nc21	i	i	i	-5.8	i	i	i	i	i
Cc1csc(NC(=O)c2nc3nc(C)cc(C)n3n2)n1	i	i	i	-5.4	i	i	i	i	i
O=C(Cn1nnc(-c2ccc(CN3CCOCC3)cc2)n1)N(c1ccccc1)c1ccccc1	i	i	i	-8.58	i	i	i	i	i
COC(=O)C1=CN(C2CC2)C=C(C(=O)OC)C1c1ccc(C(=O)OC)cc1	i	i	i	i	i	nt	nt	nt	nt
COc1ccc(C(CNC(=O)Cc2ccc(-c3ccccc3)cc2)N(C)C)cc1 (stereo unspecified)	i	i	i	i	i	nt	nt	nt	nt
Cc1nn(-c2ccccc2)c(C)c1/C=N/NC(=O)c1ccccc1O	i	i	i	i	i	nt	nt	nt	nt
NC(=O)SCC(=O)Nc1ccc(Cl)c(Cl)c1	i	nt	nt	i	i	nt	nt	nt	nt
COc1ccc(-n2c(C)cc(/C=N/Nc3nnc(C)n3N)c2C)cc1	i	i	i	i	i	nt	nt	nt	nt
Cc1nn(CCO)c2nc(-c3cccs3)cc(C(F)(F)F)c12	i	i	i	-9.5	i	i	i	i	i
NC(=O)c1ccc2c(=O)n3c(-c4cccs4)csc3nc2c1	i	i	i	i	i	nt	nt	nt	nt
CCCCCN(C(=O)CCC(=O)OCC(=O)Nc1ccc(C)cc1F)c1c(N)n(CCCC)c(=O)[nH]c1=O	i	i	i	i	i	nt	nt	nt	nt
O=C(NCCc1ccccc1)Nc1cccc(Cl)c1	i	i	i	-7	i	i	i	i	i
C=CCn1c(C)cc(C(=O)CSc2nc3ccccc3[nH]2)c1C	i	i	i	-6.7	i	71%	i	i	i
COc1ccc(-c2nc(N3CCC(C)CC3)[nH]c(=O)c2C#N)cc1	i	i	i	-5.6	i	i	i	i	i
SMILES	MrgX1 allo act	RGS4 inh	RGS4 act	MrgX1 antag	MrgX1 ag	MrgX1 ant reconf	HEK293 Ca flux	HEK293 Ca counter	HEK293 Ca cntr2
CC(=O)N1CCN(c2ccc(NC(=O)COc3ccc(Cl)cc3Cl)cc2)CC1	i	i	i	-7	i	85%	i	i	i
COc1ccc(N(C(=O)CS(=O)CC(=O)Nc2ccc(F)cc2)C(C(=O)NC2CCCCC2)c2cccs2)cc1 (stereo unspecified)	i	i	i	i	i	nt	nt	nt	nt
CC(CN1CCCCC1)OC(=O)c1ccc2c(c1)OCO2 (stereo unspecified)	i	i	i	i	i	nt	nt	nt	nt
CCNC(=S)Nc1ccc(Cl)cc1	i	i	i	-6	i	i	i	i	i
c1ccc2[nH]c(CN3CCN(c4ncnc5c4oc4ccccc45)CC3)nc2c1	i	nt	nt	-6.4	i	i	i	i	i
CCCN(CCC)S(=O)(=O)c1ccc(C(=O)Nc2nc3c(s2)CCc2ccccc2-3)cc1	i	i	i	-5.2	i	i	i	i	i
CC(C)C(NC(=O)c1ccc(Cl)cc1)C(=O)NC1=NCCS1 (stereo unspecified)	i	i	i	i	i	nt	nt	nt	nt
Cc1ccccc1N(CC(=O)N1CCN(c2ccccc2)CC1)S(C)(=O)=O	i	i	i	-7.7	i	i	i	i	i
Cc1ccc(-c2nc(NC(=O)c3ccc(S(=O)(=O)N(CCC#N)CCC#N)cc3)sc2-c2ccccc2)cc1	i	i	i	i	i	nt	nt	nt	nt
CC1CCN(C(=O)C2CCC(CNS(=O)(=O)c3cccc4cccnc34)CC2)CC1 (stereo unspecified)	i	i	i	-5.3	i	i	i	i	i
Cc1ccc(OCC(=O)N/N=C2/SCC(=O)N2Cc2ccccc2)cc1	i	i	i	-21.3	i	i	i	i	i
O=C(CN(CCc1ccccc1)S(=O)(=O)c1ccc(Br)cc1)N/N=C/c1ccc2c(c1)OCO2	i	i	i	i	i	nt	nt	nt	nt
CCOC(=O)C1CCN(C(=O)Cn2c(=O)oc3cc(S(=O)(=O)N4CCCC4)ccc32)CC1	i	i	i	-5.08	i	i	i	i	i
CCOC(=O)N1CCC(NC(=O)CN(C)S(=O)(=O)c2cc3c(cc2Cl)NC(=O)CO3)CC1	i	i	i	-5.2	i	i	i	i	i
COC1OC(COC(=O)c2ccccc2)C(OC(=O)c2ccccc2)C1OC(=O)c1ccccc1 (stereo unspecified)	i	i	i	-5.5	i	i	i	i	i
